# Measurements pooled from the literature.
# Each line is one published result; the experiments were not run side by side.
Structure (SMILES),organism,test,test system,conditions,endpoint,value
CCCC1CCC2(CC1)SCC(=O)N2NC(=O)c1[nH]c2ccc(Cl)cc2c1-c1ccccc1 (stereo not shown),Enterovirus B,"viral replication, inhibitor","Vero, B4",,EC50,> 100 µM
C=C1/C(=C\C=C2/CCC[C@]3(C)[C@@H]([C@H](C)CCCC(C)(C)O)CC[C@@H]23)C[C@@H](O)C[C@@H]1O,Hepatitis C virus,"viral replication, inhibitor, luciferase","BM4-5, GETYPE1B","72 h, replicon",EC50,3.19 µM
COC(=O)c1cc(-c2cccc(NC(=O)Nc3ccc(Cl)cc3)c2)on1,Acinetobacter baumannii,"microbial growth, broth dilution",BAA1605,,MIC,> 64 µg/mL
CC(C)(C)C1CCC2(CC1)SCC(=O)N2NC(=O)c1[nH]c2ccc(Cl)cc2c1-c1ccccc1 (stereo not shown),Enterovirus B,"viral replication, inhibitor","Vero, B4",,EC50,> 100 µM
C=C1CC[C@H](O)C/C1=C/C=C1\CCC[C@]2(C)[C@@H]([C@H](C)/C=C/[C@H](C)C(C)C)CC[C@@H]12,Hepatitis C virus,"viral replication, inhibitor, luciferase",GETYPE2A,"5 days, replicon",EC50,13 µM
O=C(Nc1cccc(-c2cc(C(=O)O)no2)c1)Nc1ccc(Cl)c(Cl)c1,Acinetobacter baumannii,"microbial growth, broth dilution",BAA1605,,MIC,> 64 µg/mL
C[n+]1c(/C=C/c2c[nH]c3ccccc23)cc(/C=C2\Sc3ccccc3N2CCCN2CCOCC2)c2ccccc21.[I-],Acinetobacter baumannii,"microbial growth, broth dilution",ATCC19606,drug-resistant strain,MIC,> 64 µg/mL
Cc1c(NN=C(C#N)C2=NC(=O)CS2)c(=O)n(-c2ccccc2)n1C,Acinetobacter baumannii,"microbial killing, broth dilution",,,MBC,0.25 µg/mL
CCC1CCC2(CC1)SCC(=O)N2NC(=O)c1[nH]c2ccc(Cl)cc2c1-c1ccccc1 (stereo not shown),Enterovirus B,"viral replication, inhibitor","Vero, B4",,EC50,> 100 µM
COC(=O)c1cc(-c2cccc(NC(=S)Nc3ccc(F)cc3)c2)on1,Acinetobacter baumannii,"microbial growth, broth dilution",BAA1605,,MIC,> 64 µg/mL
C=C1CC[C@H](O)C/C1=C/C=C1\CCC[C@]2(C)[C@@H]([C@H](C)CCCC(C)C)CC[C@@H]12,Hepatitis C virus,"viral replication, inhibitor, luciferase","BM4-5, GETYPE1B","72 h, replicon",EC50,6.1 µM
CC1SC2(CCC(c3ccccc3)CC2)N(NC(=O)c2[nH]c3ccc(Cl)cc3c2-c2ccccc2)C1=O (stereo not shown),Enterovirus B,"viral replication, inhibitor","Vero, B4",,EC50,> 100 µM
COC(=O)N[C@H](C(=O)N1CCC[C@H]1c1ncc(-c2ccc(-c3cnc([C@@H]4CCCN4C(=O)[C@@H](NC(=O)OC)C(C)C)[nH]3)cc2)[nH]1)C(C)C,Hepatitis C virus,"viral replication, inhibitor","Huh-7, GETYPE1B",replicon,EC90,> 0.001 µM
COc1nc(N)nc2c1ncn2[C@@H]1O[C@H](COP(=O)(N[C@@H](C)C(=O)OCC(C)(C)C)Oc2cccc3ccccc23)[C@@H](O)[C@@]1(C)O (stereo partly shown),Hepatitis C virus,"viral replication, inhibitor",GETYPE2A,"96 h, replicon",EC90,0.0128 µM
CC1SC2(CCCCC2)N(NC(=O)c2[nH]c3ccc(Cl)cc3c2-c2ccccc2)C1=O (stereo not shown),Enterovirus B,"viral replication, inhibitor","Vero, B4",,EC50,> 100 µM
C[n+]1c(/C=C/c2ccc(O)cc2)cc(/C=C2\Sc3ccccc3N2CCCN2CCOCC2)c2ccccc21.[I-],Acinetobacter baumannii,"microbial growth, broth dilution",ATCC19606,drug-resistant strain,MIC,> 64 µg/mL
CC1CC(C)(C)CC2(C1)SCC(=O)N2NC(=O)c1[nH]c2ccc(Cl)cc2c1-c1ccccc1 (stereo not shown),Enterovirus B,"viral replication, inhibitor","Vero, B4",,EC50,> 100 µM
COC(=O)c1cc(-c2cccc(NC(=O)Nc3cc(Cl)ccc3Cl)c2)on1,Acinetobacter baumannii,"microbial growth, broth dilution",BAA1605,,MIC,> 64 µg/mL
O=C(NN1C(=O)CSC12CCCCC2)c1[nH]c2ccc(Cl)cc2c1-c1ccccc1,Enterovirus B,"viral replication, inhibitor","Vero, B4",,EC50,> 100 µM
COC(=O)c1cc(-c2cccc(NC(=S)Nc3ccc(OC)cc3)c2)on1,Acinetobacter baumannii,"microbial growth, broth dilution",BAA1605,,MIC,> 64 µg/mL
C=C[C@@H]1C[C@]1(NC(=O)[C@@H]1C[C@@H]2CN1C(=O)[C@H](C(C)(C)C)NC(=O)O[C@@H]1C[C@H]1CCCCCc1nc3ccc(OC)cc3nc1O2)C(=O)NS(=O)(=O)C1CC1,Hepatitis C virus,"viral replication, inhibitor, luciferase","Huh-7, GETYPE1B","96 h, replicon",IC50,0.0466 µM
CCCCCCNC(=S)Nc1cccc(-c2cc(C(=O)OC)no2)c1,Acinetobacter baumannii,"microbial growth, broth dilution",BAA1605,,MIC,> 64 µg/mL
CC1CCN(CCCN2/C(=C/c3cc[n+](C)c4ccccc34)Sc3ccccc32)CC1.[I-],Acinetobacter baumannii,"microbial growth, broth dilution",ATCC19606,drug-resistant strain,MIC,16 µg/mL
COC(=O)c1cc(-c2cccc(NC(=O)Nc3ccccc3)c2)on1,Acinetobacter baumannii,"microbial growth, broth dilution",BAA1605,,MIC,> 64 µg/mL
C[n+]1c(/C=C/c2ccc(O)cc2)cc(/C=C2\Sc3ccccc3N2CCCN2CCCC2)c2ccccc21.[I-],Acinetobacter baumannii,"microbial growth, broth dilution",ATCC19606,drug-resistant strain,MIC,> 64 µg/mL
CC1CCC2(CC1)SC(C)C(=O)N2NC(=O)c1[nH]c2ccc(Cl)cc2c1-c1ccccc1 (stereo not shown),Enterovirus B,"viral replication, inhibitor","Vero, B4",,EC50,> 100 µM
CC1(C)S[C@@H]2[C@H](NC(=O)[C@H](N)c3ccccc3)C(=O)N2[C@H]1C(=O)O,Acinetobacter baumannii,"microbial growth, broth dilution",ATCC19606,drug-resistant strain,MIC,64 µg/mL
COC(=O)c1cc(-c2cccc(NC(=O)Nc3ccc(C)cc3)c2)on1,Acinetobacter baumannii,"microbial growth, broth dilution",BAA1605,,MIC,> 64 µg/mL
